The record followed here is ChEMBL document CHEMBL6153064, “Structure-based discovery of novel diarylpyrimidines as potent and selective Non-Nucleoside reverse transcriptase inhibitors: From CH(CN)-Biphenyl-Diarylpyrimidines to CNNH2-Biphenyl-Diarylpyrimidines” (Eur J Med Chem, 2025).

The term EC50 denotes the concentration that produces a half-maximal response. One may read the CC50 as the concentration that lowers cell viability or growth by half. The IC50 is the concentration needed to halve the response being measured. A lower IC50 goes with greater potency. Usually half-life stands for how long it takes for the measured level to halve.

The test system of data set [1] is Human immunodeficiency virus 1. Put plainly: Antiviral activity against wild type HIV-1 IIIB infected in human MT4 cells […]. The conditions noted are these: Human immunodeficiency virus 1, IIIB. Format: functional, organism-based.
Data set [2] is described as follows: Cytotoxicity against human MT4 cells by MTT assay. Format: toxicity, cell-based. In general terms: Formazan colour is commonly taken as a measure of viable cells.
A short description of data set [3]: Selectivity index, ratio of CC50 for cytotoxicity against human MT4 cells to EC50 for antiviral activity against wild type HIV-1 IIIB infected in human MT4 cells. Format: toxicity, cell-based. The conditions noted are these: read-out: Ratio CC50/EC50. In outline:
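Selectivity index calculated as CC50/EC50 ratio, both values from MTT viability readout in MT-4 cells, antiviral arm using wild-type HIV-1 IIIB.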

The test system of data set [4] is Human immunodeficiency virus 1. The data set can be described thus: Antiviral activity against HIV-1 harboring L100I mutant infected in human MT4 cells […]. The format is functional, organism-based. The conditions noted are these: Human immunodeficiency virus 1, MT4.
In data set [5] the test system is Human immunodeficiency virus 1. Put plainly: Antiviral activity against HIV-1 harboring K103N mutant infected in human MT4 cells […]. The format is functional, organism-based. As to conditions: Human immunodeficiency virus 1, MT4.
The test system of data set [6] is Human immunodeficiency virus 1. Put plainly: Antiviral activity against HIV-1 harboring Y181C mutant infected in human MT4 cells […]. The format is functional, organism-based. The conditions noted are these: Human immunodeficiency virus 1, MT4.
The test system of data set [7] is Human immunodeficiency virus 1. The data set can be described thus: Antiviral activity against HIV-1 harboring E138K mutant infected in human MT4 cells […]. Format: functional, organism-based. The conditions noted are these: Human immunodeficiency virus 1, MT4.
For data set [8], the target named is Human immunodeficiency virus type 1 reverse transcriptase (Human immunodeficiency virus 1, UniProt Q72547). Put plainly: Inhibition of wild type HIV-1 Reverse transcriptase.
Data set [9] deals with Human immunodeficiency virus type 1 reverse transcriptase (Human immunodeficiency virus 1) (UniProt Q72547). The data set can be described thus: Potency index, ratio of Nevirapine IC50 to test compound IC50 for inhibition of wild type HIV-1 Reverse transcriptase.
In data set [10] the test system is Human immunodeficiency virus 1. The data set can be described thus: Antiviral activity against HIV-1 harboring Y188L mutant infected in human MT4 cells assessed as inhibition of virus-induced cytopathic effect by MTT assay. As to conditions: Human immunodeficiency virus 1, MT4. A general note: Cytopathic effects are the visible damage that an infection or toxin causes in cultured cells.

The nature of data set [11]: Stability in human plasma assessed as parent compound remaining measured immediately. The format is ADME, cell-free. The conditions noted are these: read-out: Stability.
A short description of data set [12]: Stability in human plasma assessed as parent compound remaining measured at 15 mins. The format is ADME, cell-free. The conditions noted are these: read-out: Stability.
A short description of data set [13]: Stability in human plasma assessed as parent compound remaining measured at 30 mins. As to conditions: read-out: Stability. Format: ADME, cell-free.
Data set [14] can be described thus: Stability in human plasma assessed as parent compound remaining measured at 60 mins. The format is ADME, cell-free. The conditions noted are these: read-out: Stability.
Data set [15] in a line: Stability in human plasma assessed as parent compound remaining measured at 120 mins. Format: ADME, cell-free. The conditions noted are these: read-out: Stability.
Data set [16] can be described thus: Stability in human plasma assessed as parent compound remaining measured at 300 mins. The conditions noted are these: read-out: Stability. Format: ADME, cell-free.
Data set [17] can be described thus: Stability in human plasma assessed as half life. The format is ADME, cell-free.
Data set [18] is described as follows: Metabolic stability in human liver microsomes assessed as half life. The format is ADME, Microsome. In a few lines: (§1)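 Incubation with human liver microsomes; half-life obtained from depletion fit (R² reported), intrinsic clearance expressed per mg microsomal protein (μL/min/mg) and scaled to liver (mL/min/kg).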
In general terms: Liver microsomes are a subcellular fraction often used to study metabolism.

Data set [19] is described as follows: Metabolic stability in human microsomes assessed as intrinsic clearance. Format: ADME, Microsome. The conditions noted are these: read-out: CLH. In outline: as §1

Regarding `CNC(c1ccnc(Nc2ccc(C#N)cc2)n1)c1ccc(-c2ccc(C#N)cc2)cc1OC(F)(F)F` (configuration not stated), the EC50 was 56 nM in data set [1]; 1940 nM in data set [4]; 1460 nM in [5]; 2220 nM in [6]; 320 nM in data set [7]; no less than 7210 nM in data set [10]. In [2], this compound gave a CC50 of 18000 nM. The selectivity ratio in [3] came to 313. Further, in data set [8], 2000 nM corresponded to half-maximal inhibition (IC50). In addition, the Ratio IC50 in data set [9] is 0.38.
Turning to `CNC(c1ccnc(Nc2ccc(C#N)cc2)n1)c1ccc(-c2ccc(C#N)cc2)cc1F` (configuration not stated), the EC50 in [1] was 64 nM; in data set [4], no less than 11000 nM; in [5] it was 10500 nM; in data set [6], 1910 nM; in data set [7], 368 nM; in [10] it was greater than 12700 nM. Besides, the CC50 in data set [2] came to 13000 nM. Besides, the selectivity ratio in [3] stood at 196. The same compound displayed an IC50 in [8] of 783 nM. Moreover, in data set [9], the Ratio IC50 came to 0.96.
On to `N#Cc1ccc(Nc2nccc(/C(=N/N)c3ccc(-c4ccc(C#N)cc4)cc3C(F)(F)F)n2)cc1`, for which the EC50 in data set [1] is 31 nM; in data set [4], 58 nM; in data set [5] it was 106 nM; in data set [6] it was 134 nM; in data set [7] it was 68 nM; in [10], 1140 nM. The CC50 in [2] worked out at 68000 nM. The selectivity ratio in [3] was 2170. This compound also gave an IC50 in data set [8] of 58 nM.
On to `C/N=C(/c1ccnc(Nc2ccc(C#N)cc2)n1)c1ccc(-c2ccc(C#N)cc2)cc1C`, for which the EC50 in [1] was 12 nM; in data set [4] it was 1540 nM; in [5], 373 nM; in data set [6], 420 nM; in [7], 82 nM; in data set [10], greater than 46700 nM. In [2], the CC50 was greater than 47000 nM. In [3], the selectivity ratio is greater than 3940. The compound also yielded an IC50 in data set [8] of 58 nM.
Regarding `Cc1cc(C#N)cc(C)c1Oc1nc(Nc2ccc(C#N)cc2)nc(N)c1Br` [ETRAVIRINE], in data set [2], the CC50 is greater than 4600 nM. Moreover, the remaining at 0 min in data set [11] turned out to be 100%. For the same compound, in data set [12], the remaining at 0.25 h stood at 102%. Further, the remaining at 0.5 h in data set [13] turned out to be 95.4%. In data set [14], the remaining at 1 h turned out to be 97%. Also, the remaining at 2 h in data set [15] came to 92.1%. Also, the remaining at 5 h in data set [16] came to 78.5%. Also, the figures for the half-life in data set [17] and in [18] were greater than 5 h and 1.09 h, respectively. The microsomal CLint in [19] came out at 21.1 µL/min/mg. In addition, in data set [10], the EC50 was 20 nM.
For the compound `N#Cc1ccc(Nc2nccc(/C(=N/N)c3ccc(-c4ccc(C#N)cc4)cc3F)n2)cc1`, the EC50 is 7 nM in data set [1]; 69 nM in data set [4]; 125 nM in data set [5]; 210 nM in [6]; 194 nM in data set [7]; greater than 46100 nM in [10]. The CC50 in data set [2] is greater than 46000 nM. Besides, the selectivity ratio in data set [3] was greater than 6210. The midpoint of inhibition in data set [8], the IC50, lay at 20 nM.
As to `Cc1cc(-c2ccc(C#N)cc2)ccc1/C(=N\N)c1ccnc(Nc2ccc(C#N)cc2)n1`, the EC50 in data set [1] came out at 7 nM; in data set [4], 16 nM; in [5], 17 nM; in data set [6], 47 nM; in data set [7], 13 nM; in [10], 442 nM. Moreover, the CC50 in data set [2] was greater than 291000 nM. In data set [3], the selectivity ratio is greater than 45000. The same compound showed an IC50 in [8] of 23 nM.
On to `Cc1cc(/C=C/C#N)cc(C)c1Nc1ccnc(Nc2ccc(C#N)cc2)n1` [RILPIVIRINE], for which the remaining at 0 min in [11] was found to be 100%. For the same compound, the remaining at 0.25 h in data set [12] was 102%. In data set [13], the remaining at 0.5 h worked out at 99.4%. The remaining at 1 h in data set [14] was 99.3%. For the same compound, in [15], the remaining at 2 h came out at 95.3%. In data set [16], the remaining at 5 h is 97.4%. Moreover, the half-life in data set [17] was greater than 5 h. For the same compound, in data set [19], the microsomal CLint amounted to 108 µL/min/mg.
For `CNC(c1ccnc(Nc2ccc(C#N)cc2)n1)c1ccc(-c2ccc(C#N)cc2)cc1C(F)(F)F` (configuration not stated), the EC50 in [1] was 39 nM; in data set [4], 2440 nM; in [5], 1340 nM; in data set [6], 1180 nM; in data set [7] it was 184 nM; in data set [10], 7510 nM. The CC50 in data set [2] was found to be 15000 nM. For the same compound, the selectivity ratio in data set [3] was 363. In [8], this compound had an IC50 of 495 nM. Moreover, in [9], the Ratio IC50 is 1.5.
Take `C/N=C(/c1ccnc(Nc2ccc(C#N)cc2)n1)c1ccc(-c2ccc(C#N)cc2)cc1C(F)(F)F`: the EC50 in data set [1] is 35 nM; in data set [4], 352 nM; in data set [5], 415 nM; in [6], 435 nM; in data set [7], 290 nM; in data set [10], 3030 nM. Moreover, the CC50 in [2] came out at 119000 nM. Also, the selectivity ratio in [3] is 3280. For the same compound, the IC50 in data set [8] was found to be 180 nM.
Consider `CNC(c1ccnc(Nc2ccc(C#N)cc2)n1)c1ccc(-c2ccc(C#N)cc2)cc1C` (configuration not stated), for which the EC50 in data set [1] was found to be 33 nM; in [4], 2440 nM; in [5], 743 nM; in [6] it was 1090 nM; in data set [7], 279 nM; in data set [10], 9200 nM. The midpoint of cytotoxicity in data set [2], the CC50, lay at 12000 nM. For the same compound, the selectivity ratio in [3] worked out at 367. In addition, the 50% inhibitory concentration (IC50) in [8] was determined as 153 nM.
For `N#Cc1ccc(Nc2nccc(/C(=N/N)c3c(F)cc(-c4ccc(C#N)cc4)cc3F)n2)cc1`, the EC50 was 9 nM in data set [1]; 16 nM in data set [4]; 44 nM in data set [5]; 64 nM in [6]; 38 nM in [7]; greater than 23100 nM in [10]. This compound gave a CC50 in data set [2] of 23000 nM. In addition, the selectivity ratio in [3] came out at 2480. In addition, in data set [8], the IC50 is 31 nM.
For the compound `CNC(c1ccnc(Nc2ccc(C#N)cc2)n1)c1ccc(-c2ccc(C#N)cc2)cc1OC` (configuration not stated), the concentration for a half-maximal effect (EC50) was found to be 36 nM in data set [1]; 2330 nM in data set [4]; 941 nM in [5]; 1300 nM in data set [6]; 224 nM in data set [7]; 7320 nM in data set [10]. Further, the midpoint of cytotoxicity in [2], the CC50, lay at 13000 nM. Also, in [3], the selectivity ratio came to 354. This compound also showed an IC50 in data set [8] of 963 nM. The Ratio IC50 in data set [9] came to 0.78.
